As usually defined, the pIC50 is the IC50 on a negative log10 scale, so that one unit is a factor of ten. The term half-life denotes the time needed for the level to fall by half in the phase considered. Usually bioavailability stands for the share of a dose that reaches the circulation, judged against a reference dose that is usually intravenous. The ED50 is the dose at which the effect has come halfway, by size or by number of responders. As a reminder, the Tmax is the time at which the peak concentration occurs.

pIC50: −log10 of the molar value. Activity calls are given as the source filed them.

The source of these data is ChEMBL document CHEMBL1156058, “Discovery of disubstituted phenanthrene imidazoles as potent, selective and orally active mPGES-1 inhibitors” (Bioorg Med Chem Lett, 2009).

In data set [1] the test system is Blood. The data set is described as follows: Inhibition of PGE2 production in LPS-stimulated human whole blood. In kind it is functional, tissue-based.
Data set [2] in a line: Half life in rat at 5 mg/kg, iv administered as single dose. In kind it is ADME, organism-based. Further details: dose 5 mg/kg, route intravenous. Particulars: in vivo.
Data set [3] deals with T1, Prostaglandin E synthase (Homo sapiens, UniProt O14684).
T1 sequence (O14684 whole entry): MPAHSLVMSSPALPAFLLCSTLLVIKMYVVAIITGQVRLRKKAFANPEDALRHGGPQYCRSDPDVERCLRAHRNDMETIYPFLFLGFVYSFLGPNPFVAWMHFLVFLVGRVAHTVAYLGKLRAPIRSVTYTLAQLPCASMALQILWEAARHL
As to the kind of experiment: Displacement of [3H]PGH2 from human recombinant PGES1 expressed in CHOK1 cells. In kind it is cell-based, CHO-K1. Background: Loss of bound radioactivity is the signal in a displacement assay; it reports binding, not function.

Data set [4] can be described thus: Oral bioavailability in rat at 20 mg/kg administered as single dose. It counts as ADME, organism-based. Particulars: in vivo.
For data set [5], the target named is T1, Prostaglandin E synthase. The data set is described as follows: Inhibition of mPGES1 in IL-1-beta-stimulated human A549 cells assessed as blockade of PGH2 to PGE2 conversion in presence of 50% fetal bovine serum. In kind it is cell-based.
Data set [6] can be described thus: Half life in monkey. In kind it is ADME, organism-based, Macaca mulatta. As to conditions: rhesus monkey, in vivo.
Data set [7] can be described thus: Inhibition of PGES1 in guinea pig whole blood. In kind it is tissue-based. Particulars: Cavia porcellus.
Another data set deals with A549. As to the kind of experiment: Inhibition of PGF2alpha production in human A549 cells in presence of 50% fetal bovine serum. It counts as functional, cell-based.
The test system of the next data set is Cavia porcellus. As to the kind of experiment: Analgesic activity against LPS-induced thermal hyperalgesia in po dosed Hartley guinea pig assessed as decrease in paw withdrawal latency administered 1 hr before LPS challenge measured after […]. In kind it is functional.
The nature of data set [8]: Metabolic stability in human liver hepatocytes assessed as compound remaining after 2 hrs. As to conditions: read-out: Stability. It counts as ADME, cell-based, Hepatocyte. In short, it runs like this:
(§1)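 Compound incubated with hepatocytes (rat or human) for 2 h at 37 °C; read-out is % parent compound remaining; values are means of at least two experiments.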

The target in data set [9] is Prostaglandin E synthase 2 (Homo sapiens, UniProt Q9H7Z7). The data set is described as follows: Inhibition of human PGES2.
Chain of Prostaglandin E synthase 2 (Q9H7Z7 whole entry): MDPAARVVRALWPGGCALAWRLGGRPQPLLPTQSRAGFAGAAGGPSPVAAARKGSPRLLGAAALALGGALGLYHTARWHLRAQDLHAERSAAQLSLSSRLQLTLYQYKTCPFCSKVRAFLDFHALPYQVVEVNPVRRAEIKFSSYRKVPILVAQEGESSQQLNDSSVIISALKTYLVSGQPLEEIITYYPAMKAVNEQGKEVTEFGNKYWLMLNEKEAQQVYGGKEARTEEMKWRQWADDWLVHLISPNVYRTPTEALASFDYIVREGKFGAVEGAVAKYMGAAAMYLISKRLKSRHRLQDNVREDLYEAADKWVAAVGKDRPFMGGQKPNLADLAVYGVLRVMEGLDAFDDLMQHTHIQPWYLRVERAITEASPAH
For a further data set, the target named is T2, Thromboxane-A synthase (Homo sapiens, UniProt P24557).
T2 sequence (P24557 whole entry): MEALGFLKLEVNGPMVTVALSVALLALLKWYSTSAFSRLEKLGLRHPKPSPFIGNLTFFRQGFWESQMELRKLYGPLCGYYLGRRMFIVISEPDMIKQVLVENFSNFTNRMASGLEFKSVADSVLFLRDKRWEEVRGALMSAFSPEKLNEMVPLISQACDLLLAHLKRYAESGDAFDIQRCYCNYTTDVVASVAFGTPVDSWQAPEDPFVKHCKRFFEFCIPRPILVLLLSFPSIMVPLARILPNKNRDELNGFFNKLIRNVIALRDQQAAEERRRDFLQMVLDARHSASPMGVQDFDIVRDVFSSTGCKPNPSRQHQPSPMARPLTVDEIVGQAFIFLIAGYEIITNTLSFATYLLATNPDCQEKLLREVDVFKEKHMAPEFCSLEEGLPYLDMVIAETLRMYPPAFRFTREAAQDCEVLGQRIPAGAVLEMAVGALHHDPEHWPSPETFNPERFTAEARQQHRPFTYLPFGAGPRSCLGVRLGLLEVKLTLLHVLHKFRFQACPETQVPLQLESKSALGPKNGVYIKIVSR
The data set is described as follows: Inhibition of TX synthase.

The nature of data set [10]: Metabolic stability in rat liver hepatocytes assessed as compound remaining after 2 hrs. In kind it is ADME, cell-based, Hepatocyte. Particulars: read-out: Stability. Put shortly: as §1
Data set [11] deals with Blood. The data set is described as follows: Inhibition of PGI2 production in LPS-stimulated human whole blood. It counts as functional, tissue-based.
For data set [12], the system named is Blood. As to the kind of experiment: Inhibition of PGD2 production in LPS-stimulated human whole blood. It counts as functional, tissue-based.
Data set [13] deals with Blood. The data set is described as follows: Inhibition of TXB2 production in LPS-stimulated human whole blood. In kind it is functional, tissue-based.
Data set [14] can be described thus: Tmax in rat at 20 mg/kg. It counts as ADME, organism-based. Further details: dose 20 mg/kg. As to conditions: in vivo.
Data set [15] deals with Blood. The data set is described as follows: Inhibition of TXA2 production in human whole blood. It counts as functional, tissue-based.

In the data set on Blood [1], `CC(C)(O)c1ccc2c(c1)c1cc(Cl)ccc1c1nc(-c3c(C#N)cccc3C#N)[nH]c21` showed a pIC50 of 5.85.

For `CC(C)(O)C#Cc1ccc2c(c1)c1cc(C#CC3CC3)ccc1c1nc(-c3c(C#N)cccc3C#N)[nH]c21`, in [2], the half-life was 40 h. In addition, the pIC50 at Prostaglandin E synthase [3] was 9.00; in the data set with Blood [1], 7.12.

As to `CC(C)(O)Cc1ccc2c(c1)c1cc(OCCC3CC3)ccc1c1nc(-c3c(C#N)cccc3C#N)[nH]c21`, the half-life in data set [2] is 1.6 h. The bioavailability in data set [4] was 76%. The negative-log IC50 (pIC50) at Prostaglandin E synthase [3] was 9.05; in the data set with Blood [1], 6.66.

Consider `CC(=O)c1ccc2c(c1)c1cc(C(C)=O)ccc1c1[nH]c(-c3c(F)cccc3Cl)nc21`, for which the pIC50 on Prostaglandin E synthase [3] was 6.91; at Prostaglandin E synthase [5] it was under 4.30.

Take `N#Cc1cccc(C#N)c1-c1nc2c3ccc(Cl)cc3c3ccccc3c2[nH]1`: the half-life in data set [6] was 1.3 h; in [2], 1.5 h. The pIC50 in [7] was 7.00; in the data set on A549, under 4.40; in [9] it was under 4.52. Also, the ED50 in the data set on Cavia porcellus was 100 mg/kg. For the same compound, the remaining at 2 h in [8] stood at 90%.

Regarding `CCc1ccc2c(c1)c1cc(C#CC(C)(C)O)ccc1c1[nH]c(-c3c(C#N)cccc3C#N)nc21`, the half-life in data set [2] is 7 h. Besides, the pIC50 at Prostaglandin E synthase [3] was 9.00; with Blood [1] it was 6.43.

As for `N#Cc1cccc(C#N)c1-c1nc2c3ccc(Cl)cc3c3cc(OCCn4cccc4)ccc3c2[nH]1`, the pIC50 with Blood [1] is 6.42.

`CC(C)(O)Cc1ccc2c(c1)c1cc(OCCC3CC3)ccc1c1[nH]c(-c3c(C#N)cc(F)cc3C#N)nc21`: in [2], the half-life was 2.3 h. In addition, the pIC50 against Thromboxane-A synthase is 4.52; in [9], under 4.52. The same compound gave a bioavailability in data set [4] of 68%. Besides, the remaining at 2 h in [8] is 81%; in data set [10] it was 68%.

Turning to `N#Cc1cccc(C#N)c1-c1nc2c3ccc(Cl)cc3c3cc(C#CC4(O)CCCC4)ccc3c2[nH]1`, in the data set on Blood [1], the pIC50 was 6.59.

In the case of `CC(C)(O)C#Cc1ccc2c(c1)c1cc(Cl)ccc1c1nc(-c3c(C#N)cccc3C#N)[nH]c21`, the result with Blood [11] and with Blood [12] was inactive. For the same compound, in data set [2], the half-life is 20 h. For the same compound, the pIC50 in data set [7] is 7.00; against Thromboxane-A synthase, 6.10; with A549, under 4.40; with Blood [1] it was 6.70; with Blood [13] it was under 4.40; in [9] it was under 4.52. In the data set on Cavia porcellus, the ED50 was 30 mg/kg. Moreover, the remaining at 2 h in data set [8] and in data set [10] was 97% throughout.

Take `CC(C)CCOc1ccc2c(c1)c1cc(CC(C)(C)O)ccc1c1[nH]c(-c3c(C#N)cccc3C#N)nc21`: the half-life in data set [2] was 4.8 h. Further, the bioavailability in data set [4] was 46%. Besides, the figures for the remaining at 2 h in data set [8] and in data set [10] were 30% and 8%, respectively. The compound further had a pIC50 in the data set on Blood [1] of 6.82.

In the case of `CC(C)(O)Cc1ccc2c(c1)c1cc(Cl)ccc1c1nc(-c3c(C#N)cccc3C#N)[nH]c21`, the half-life in data set [2] was 8.4 h. Also, the pIC50 on Prostaglandin E synthase [3] was 8.70; with Blood [1], 6.60. Besides, the Tmax in [14] stood at 1 h.

`CC(C)COc1ccc2c(c1)c1cc(CC(C)(C)O)ccc1c1nc(-c3c(C#N)cccc3C#N)[nH]c21` gave a half-life in [2] of 1.3 h. This compound gave a bioavailability in data set [4] of 30%. The pIC50 on Prostaglandin E synthase [3] was 8.52; with Blood [1], 6.54.

For the compound `N#CCCCOc1ccc2c(c1)c1cc(Cl)ccc1c1nc(-c3c(C#N)cccc3C#N)[nH]c21`, in the data set with Blood [1], the pIC50 was 6.42.

In the data set on Blood [1], `COCC#Cc1ccc2c(c1)c1cc(Cl)ccc1c1nc(-c3c(C#N)cccc3C#N)[nH]c21` had a negative-log IC50 (pIC50) of 5.96.

`CC(C)(O)Cc1ccc2c(c1)c1cc(OCC3CC3)ccc1c1nc(-c3c(C#N)cccc3C#N)[nH]c21` showed a half-life in [2] of 5.5 h. The same compound registered a bioavailability in data set [4] of 36%. Besides, the pIC50 is 8.52 at Prostaglandin E synthase [3] and 6.46 with Blood [1]. The remaining at 2 h in [8] is over 99%.

Compound `CS(=O)(=O)c1ccc2c(c1)c1cc(Cl)ccc1c1nc(-c3c(C#N)cccc3C#N)[nH]c21` had a pIC50 with Blood [1] of under 5.00.

For `CC(C)(O)Cc1ccc2c(c1)c1cc(OCCCC(F)(F)F)ccc1c1nc(-c3c(C#N)cccc3C#N)[nH]c21`, the half-life in data set [2] was 3.3 h. The bioavailability in data set [4] came out at 85%. Moreover, the pIC50 on Prostaglandin E synthase [3] was 9.00; with Blood [1] it was 6.60. The remaining at 2 h in data set [8] stood at 98%; in [10] it was 92%.

`N#Cc1cccc(C#N)c1-c1nc2c3ccc(Cl)cc3c3cc(C#Cc4cccnc4)ccc3c2[nH]1` had a pIC50 in the data set on Blood [1] of 6.28.

In the data set with Blood [1], `CS(=O)(=O)c1ccc(-c2ccc3c(c2)c2cc(Cl)ccc2c2nc(-c4c(C#N)cccc4C#N)[nH]c32)cc1` had a pIC50 of 6.39.

In the case of `CC(C)(O)CCc1ccc2c(c1)c1cc(Cl)ccc1c1nc(-c3c(C#N)cccc3C#N)[nH]c21`, in [2], the half-life is 14 h. Also, in the data set with Blood [1], the pIC50 is 6.70.

Take `CC(C)(O)Cc1ccc2c(c1)c1cc(OCCC3CC3)ccc1c1nc(-c3c(C#N)cc(F)cc3C#N)[nH]c21`: the result in the data set on Blood [15], with Blood [11] and with Blood [12] was inactive. In addition, the pIC50 in the data set on A549 is under 4.40; with Blood [1], 6.85; with Blood [13], under 4.40. In addition, the ED50 in the data set with Cavia porcellus amounted to 14 mg/kg.

`N#Cc1cccc(C#N)c1-c1nc2c3ccc(Cl)cc3c3cc(C#Cc4ccncc4)ccc3c2[nH]1`: in the data set with Blood [1], the pIC50 was 6.41.
